ChEMBL document CHEMBL2424598, “Identification and optimization of pteridinone Toll-like receptor 7 (TLR7) agonists for the oral treatment of viral hepatitis” (J Med Chem, 2013)
Calls of active or inactive are those of the source. The calls are words filed in the database; no cut-off is given here.

Key:
Cynomolgus monkey [1] = experiment: Agonist activity at […] in cynomolgus monkey assessed as increase of serum IFNalpha level at 0.3 mg/kg, po after 1 to 24 hrs by ELISA; type: functional, Macaca fascicularis
Outline: (§1)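 Healthy male cynomolgus monkeys, n = 3 per group, dosed either by 30 min iv infusion or orally. Serum was sampled predose and at 1, 2, 4, 8, 12 and 24 h postdose. IFN-α was measured by species-specific ELISA (limit of detection 130 pg/mL) and reported as mean peak serum level ± SD.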

Cynomolgus monkey [2] = experiment: Agonist activity at […] in cynomolgus monkey assessed as increase of serum TNFalpha level at 0.3 to 1 mg/kg after 1 to 24 hrs by ELISA; conditions: Macaca fascicularis
Cynomolgus monkey [3] = experiment: Agonist activity at […] in cynomolgus monkey assessed as increase of serum IFNalpha level at 0.1 mg/kg, iv after 1 to 24 hrs by ELISA; type: functional, Macaca fascicularis; outline: as §1
[4] = target: T1, Toll-like receptor 7 (Homo sapiens) (UniProt Q9NYK1); experiment: Agonist activity at TLR7-mediated IFNalpha production in human PBMC assessed as minimum concentration of compound necessary to generate >3 fold of cytokine levels relative to control
T1 sequence (whole entry): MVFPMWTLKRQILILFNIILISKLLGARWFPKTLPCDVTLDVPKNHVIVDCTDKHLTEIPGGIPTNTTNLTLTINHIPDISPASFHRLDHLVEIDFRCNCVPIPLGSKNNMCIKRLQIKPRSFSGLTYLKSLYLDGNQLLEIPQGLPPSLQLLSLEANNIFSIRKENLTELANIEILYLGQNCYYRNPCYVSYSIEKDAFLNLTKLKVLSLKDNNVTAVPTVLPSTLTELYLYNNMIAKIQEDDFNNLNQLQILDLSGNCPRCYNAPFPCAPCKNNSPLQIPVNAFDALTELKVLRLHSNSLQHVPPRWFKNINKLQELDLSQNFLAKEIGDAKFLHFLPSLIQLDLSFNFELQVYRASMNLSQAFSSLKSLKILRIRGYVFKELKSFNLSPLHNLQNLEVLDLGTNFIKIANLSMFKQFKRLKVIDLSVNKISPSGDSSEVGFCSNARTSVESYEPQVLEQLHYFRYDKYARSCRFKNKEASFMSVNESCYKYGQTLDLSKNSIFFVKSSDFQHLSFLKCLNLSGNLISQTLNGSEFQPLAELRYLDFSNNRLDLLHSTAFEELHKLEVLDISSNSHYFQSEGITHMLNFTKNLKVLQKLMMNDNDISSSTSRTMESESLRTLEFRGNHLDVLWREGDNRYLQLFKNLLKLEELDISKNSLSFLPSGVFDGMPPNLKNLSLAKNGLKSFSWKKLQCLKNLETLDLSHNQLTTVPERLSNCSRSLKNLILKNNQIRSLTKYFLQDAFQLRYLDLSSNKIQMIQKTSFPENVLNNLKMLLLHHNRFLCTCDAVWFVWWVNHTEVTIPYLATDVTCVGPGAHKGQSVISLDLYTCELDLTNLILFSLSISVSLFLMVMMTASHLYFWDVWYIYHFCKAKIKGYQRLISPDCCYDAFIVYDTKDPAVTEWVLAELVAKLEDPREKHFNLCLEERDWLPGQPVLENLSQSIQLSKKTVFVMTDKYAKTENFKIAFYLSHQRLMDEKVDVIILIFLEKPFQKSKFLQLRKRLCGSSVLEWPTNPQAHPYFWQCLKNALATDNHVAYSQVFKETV
Outline: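 Cryopreserved PBMCs from leukapheresis of a single healthy human donor, chosen as a consistent, robust responder to TLR7 agonist stimulation. Cells were incubated with compound for 24 h over an eight-point concentration range. Secreted IFN-α was measured to build dose-response curves. MEC was taken as the lowest concentration giving cytokine levels ≥3-fold over untreated control cultures.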

[5] = Half life in mouse liver microsomes; type: ADME, Microsome
[6] = target: T2, Toll-like receptor 8 (Homo sapiens) (UniProt Q9NR97); experiment: Agonist activity at TLR8-mediated TNFalpha production in human PBMC assessed as minimum concentration of compound necessary to generate >3 fold of cytokine levels relative to control
T2 sequence (whole entry): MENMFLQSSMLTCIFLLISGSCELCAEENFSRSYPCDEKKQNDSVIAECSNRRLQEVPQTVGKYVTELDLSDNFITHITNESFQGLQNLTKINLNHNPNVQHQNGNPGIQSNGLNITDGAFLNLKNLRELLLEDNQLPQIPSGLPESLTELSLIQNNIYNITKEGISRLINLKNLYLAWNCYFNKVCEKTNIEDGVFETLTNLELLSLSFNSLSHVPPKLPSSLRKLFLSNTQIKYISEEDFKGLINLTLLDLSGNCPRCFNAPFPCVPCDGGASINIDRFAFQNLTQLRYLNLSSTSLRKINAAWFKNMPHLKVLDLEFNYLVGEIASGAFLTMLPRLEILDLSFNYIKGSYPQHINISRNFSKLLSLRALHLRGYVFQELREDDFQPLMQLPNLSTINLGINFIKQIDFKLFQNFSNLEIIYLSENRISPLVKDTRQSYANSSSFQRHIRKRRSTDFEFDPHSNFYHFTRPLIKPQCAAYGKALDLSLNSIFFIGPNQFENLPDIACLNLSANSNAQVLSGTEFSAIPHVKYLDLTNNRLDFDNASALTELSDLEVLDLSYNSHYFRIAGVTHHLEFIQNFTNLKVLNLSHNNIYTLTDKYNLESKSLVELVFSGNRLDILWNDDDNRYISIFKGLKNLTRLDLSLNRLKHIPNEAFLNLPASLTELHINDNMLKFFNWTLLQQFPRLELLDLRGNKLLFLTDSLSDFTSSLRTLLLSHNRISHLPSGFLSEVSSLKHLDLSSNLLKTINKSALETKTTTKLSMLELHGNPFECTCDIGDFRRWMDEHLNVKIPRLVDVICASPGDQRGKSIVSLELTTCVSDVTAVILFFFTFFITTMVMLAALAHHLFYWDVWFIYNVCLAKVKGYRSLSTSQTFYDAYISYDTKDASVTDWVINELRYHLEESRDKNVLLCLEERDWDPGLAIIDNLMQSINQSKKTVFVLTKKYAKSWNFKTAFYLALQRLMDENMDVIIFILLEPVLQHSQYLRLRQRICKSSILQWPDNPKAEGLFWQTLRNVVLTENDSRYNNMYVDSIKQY
Outline: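 Cryopreserved human PBMCs from leukapheresis of one healthy donor, chosen as a consistent responder to TLR7 stimulation; 24 h incubation with compound over an eight-point concentration range. TNF-α read from dose-response curves. MEC is the lowest concentration giving cytokine levels at least 3-fold above untreated control cultures.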

[7] = Cmax in cynomolgus monkey at 0.3 mg/kg, po; type: ADME, organism-based, Macaca fascicularis; design: dose 0.3 mg/kg, route oral; conditions: in vivo
Outline: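 Male cynomolgus monkeys, n = 3 per group, received a 30 min iv infusion or an oral dose. Compound was measured in serum (limit of quantitation 0.04 ng/mL), and Cmax is reported as the group mean.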

Cynomolgus monkey [8] = experiment: Agonist activity at […] in cynomolgus monkey assessed as increase of serum TNFalpha level at 2 mg/kg after 1 to 24 hrs by ELISA
[9] = Half life in dog liver microsomes; type: ADME, Canis lupus familiaris, Microsome
[10] = Half life in human liver microsomes; type: ADME, Microsome

## CCCCOc1nc(N)c2c(n1)N(Cc1cccc(CN3CCCC3)c1)CC(=O)N2 [VESATOLIMOD]
Cynomolgus monkey [1]
  Activity: 763 pg/mL
Cynomolgus monkey [2]
  Activity: inactive
Cynomolgus monkey [3]
  Activity: 1840 pg/mL
[4]
  MEC: 3 nM
[5]
  half-life: 4.9 min
[6]
  MEC: 3.65 µM
[7]
  Cmax: 4.6 ng/mL
Cynomolgus monkey [8]
  Activity: 578 pg/mL
[9]
  half-life: 58.6 min
[10]
  half-life: 30.5 min
